23 compounds from ChEMBL document CHEMBL3763032, “Novel Small Molecule Inhibitors of Choline Kinase Identified by Fragment-Based Drug Discovery” (J Med Chem, 2016) can be followed below.

For data set [1], the target named is T1, Choline kinase alpha (Homo sapiens, UniProt P35790).
Target sequence in this assay (P35790 whole entry): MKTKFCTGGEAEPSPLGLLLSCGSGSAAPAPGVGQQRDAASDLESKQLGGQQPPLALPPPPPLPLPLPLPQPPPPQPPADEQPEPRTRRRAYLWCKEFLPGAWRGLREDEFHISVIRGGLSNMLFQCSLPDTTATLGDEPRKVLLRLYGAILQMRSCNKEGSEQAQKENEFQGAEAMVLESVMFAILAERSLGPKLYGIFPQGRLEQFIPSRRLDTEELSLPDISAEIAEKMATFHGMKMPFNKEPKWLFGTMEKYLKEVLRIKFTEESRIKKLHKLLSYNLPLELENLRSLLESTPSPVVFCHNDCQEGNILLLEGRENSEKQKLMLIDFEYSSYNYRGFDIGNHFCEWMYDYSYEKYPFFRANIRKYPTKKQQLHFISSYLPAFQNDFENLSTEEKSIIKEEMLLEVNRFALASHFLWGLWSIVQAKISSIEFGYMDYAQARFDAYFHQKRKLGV
The target in data set [2] is T1, Choline kinase alpha. This is another data set of the same source.
Target sequence in this assay (P35790 whole entry): as above
Data set [3] concerns the target T1, Choline kinase alpha. In words: Reversible binding affinity to human N-terminal truncated ChoKalpha1 (75 to 457 residues) ChoKalpha1 by STD NMR analysis. In short, it runs like this: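 Saturation-transfer difference NMR primary screen. On-resonance irradiation was at 0.8 ppm and off-resonance at 30 ppm, with excitation-sculpting water suppression; 320 scans were averaged.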
Target sequence in this assay (P35790 whole entry, looked up): as the sequence (P35790 whole entry) above

The target in data set [4] is T1, Choline kinase alpha. Nature of the data set: Inhibition of recombinant human ChoKalpha using choline as substrate by ultraviolet spectroscopic assay. In short, it runs like this:
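Coupled ATP-regeneration assay with recombinant human ChoKα1 (N-terminal His tag, pET28a, >95% pure) at 10–50 nM monomer. A340 read over 10–30 min. Initial rates taken across 2-fold inhibitor dilutions and fitted to a dose–response model for IC50.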
Target sequence in this assay (P35790 whole entry): as above

In data set [5] the target is Carbonic anhydrase 2 (Homo sapiens, UniProt P00918). In words: Binding affinity to carbonic anhydrase2 (unknown origin) by surface plasmon resonance assay. In short, it runs like this: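 Carbonic anhydrase II, used as the reference surface, amine-coupled at a density similar to the ChoKα1 surface. 25 °C, 2-fold dilution series (fragments top at 300 μM). Single-step kinetics (Biacore) or FastStep (SensiQ). Kd from 1:1 binding model fits.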

Data set [6] deals with MDA-MB-468. In words: Cytotoxicity against human MDA-MB-468 cells expressing ChoKalpha after 72 hrs by CyQuant cell proliferation assay. Particulars: for GI50: Homo sapiens, MDA-MB-468, 72 h. In kind it is functional. In short, it runs like this: (§1)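 Cells from ATCC, used within 6 months, grown in the supplier-recommended medium. Treated with compound or vehicle for 72 h, then read by CyQuant proliferation kit. GI50 determined after correcting for cell count at time zero, with growth plotted as percent of vehicle-treated cells. Mean ±SD from ≥2 separate experiments.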

The target in data set [7] is T1, Choline kinase alpha. Nature of the data set: Inhibition of ChoKalpha in human MDA-MB-468 cells assessed as reduction in phosphocholine level after 24 hrs by NMR analysis. In kind it is cell-based.
Target sequence in this assay (P35790 whole entry): as above
The nature of data set [8]: Cytotoxicity against human MCF10A cells after 72 hrs by CyQuant cell proliferation assay. The settings on record: for GI50 at 72 h: MCF10A cells; for %max: mcf-10a, 72 h. In kind it is cell-based, MCF-10A. In short, it runs like this:
as §1

Data set [9] in a line: Induction of apoptosis in human MCF12A cells upto 40 uM after 24 hrs by caspase-3/7 assay. In kind it is cell-based. Particulars: mcf-12a. In short, it runs like this:
(§2)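 Cells exposed to compounds for 24 h, then caspase activity measured with the Apo-ONE homogeneous caspase-3/7 assay. Apoptosis expressed as a percentage of vehicle-treated cells, from one representative experiment.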

Data set [10] addresses T1, Choline kinase alpha. This is another data set of the same source.
Target sequence in this assay (P35790 whole entry, looked up): as the sequence (P35790 whole entry) above
In data set [11] the test system is MDA-MB-415. In words: Cytotoxicity against human MDA-MB-415 cells expressing ChoKalpha after 72 hrs by CyQuant cell proliferation assay. In kind it is functional. Particulars: for GI50: Homo sapiens, MDA-MB-415, 72 h. The gist of the method:
as §1

Data set [12] can be described thus: Cytotoxicity against human MCF12A cells after 72 hrs by CyQuant cell proliferation assay. The data set is classed as cell-based, MCF-12A. Particulars: for GI50 at 72 h: MCF12A cells; for %max: mcf-12a, 72 h. The gist of the method: as §1
Data set [13] deals with MDA-MB-415. In words: Induction of apoptosis in human MDA-MB-415 cells expressing ChoKalpha after 24 hrs by caspase-3/7 assay. In kind it is functional, cell-based. The gist of the method: as §2
The nature of data set [14]: Effect on phosphocholine level in human MCF12A cells after 24 hrs by NMR analysis. In kind it is ADME, cell-based. Particulars: mcf-12a. In short, it runs like this: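 Cells grown with increasing compound concentrations or vehicle (DMSO) for 24 h, then counted and checked for viability by Trypan blue exclusion. 5 ×10^6 viable cells washed twice in ice-cold d-PBS and extracted by vortexing 30 s in 6 mL ice-cold 100% methanol. Intracellular choline and phosphocholine quantified by NMR.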

The target of data set [15] is T1, Choline kinase alpha. Nature of the data set: Inhibition of ChoKalpha in human MDA-MB-415 cells assessed as reduction in phosphocholine level after 24 hrs by NMR analysis. The data set is classed as cell-based.
Target sequence in this assay (P35790 whole entry): as above
The subject of data set [16] is MDA-MB-468. In words: Cytotoxicity against human MDA-MB-468 cells after 72 hrs by MTT assay. In kind it is functional, cell-based. The settings on record: MDA-MB-468, 72 h.
The nature of data set [17]: Cytotoxicity against human MCF10A cells after 72 hrs by MTT assay. The data set is classed as cell-based. Particulars: MCF-10A.

Active and inactive are the calls of the source. No cut-off for these calls is given here.

`CN1CCCN(Cc2ccc3ncccc3c2)CC1` registered a concentration for half-maximal inhibition (IC50) in data set [1] of 3.9 µM. In addition, in data set [2], the dissociation constant (Kd) was determined as 4 µM.

With `Cc1cc(O)cc(C)c1C#N`, the outcome in [3] was Active.

For `COc1ccc(-c2ccc(CN3CCCN(C)CC3)cc2)cc1`, in data set [1], the 50% inhibitory concentration (IC50) is 1.43 µM. The compound further had a dissociation constant Kd in [2] of 3.8 µM.

With `O[C@](CCc1ccccc1OC1CCOCC1)(c1ccccc1)C1CN2CCC1CC2` (some centres not stated), the half-inhibitory concentration (IC50) in data set [4] came out at 0.02 µM.

Compound `CN1CCCN(Cc2ccc(CN)cc2)CC1` came in with a half-inhibitory concentration (IC50) in data set [1] of 87 µM. For the same compound, the Kd turned out to be 490 µM in data set [5] and 132 µM in data set [2].

Turning to `CN1CCCN(Cc2ccc(-c3ccc(C(=O)N4CCCN(C)CC4)cc3)cc2)CC1`, in data set [1], inhibition was half-maximal at 0.251 µM (IC50). In addition, in data set [2], binding was put at a Kd of 0.195 µM.

For `CN1CCCN(Cc2ccc(-c3ccc(CN4CCCN(C)CC4)cc3)cc2)CC1`, the half-maximal inhibitory concentration (IC50) in [1] amounted to 0.457 µM; in data set [7] it was 2 µM. For the same compound, the “%max” value came out at 163% in [6], 77% in data set [8], 158% in [11] and 64% in [12]. The 50% growth inhibitory concentration (GI50) worked out at 9 µM in data set [6] and 4 µM in data set [11]. Moreover, the GI50 at 72 h was determined as 27 µM in data set [8] and 31 µM in [12]. In [2], this compound displayed a Kd of 0.382 µM. Also, in [9], the Activity entry is “Non-toxic”. In addition, in data set [10], the Ka turned out to be 94000 M⁻¹ s⁻¹. Also, in data set [13], the result was Active.

For the compound `CN1CCCN(Cc2ccc(-c3ccc(C(F)(F)F)cc3)cc2)CC1`, it took 2.6 µM to reach half-maximal inhibition in data set [1] (IC50). The same compound had a Kd in data set [2] of 4 µM.

In data set [1], `CN1CCCN(Cc2ccc(-c3ccc(CN4CCCN(C)CC4)c(Cl)c3)cc2)CC1` gave a half-maximal inhibitory concentration (IC50) of 0.268 µM. In [2], this compound registered a Kd of 0.088 µM. In data set [10], this compound gave a Ka of 235000 M⁻¹ s⁻¹.

As for `CN1CCCN(Cc2ccc(-c3ccc(CN4CCCN(C)CC4)cc3C#N)cc2)CC1`, it took 0.066 µM to reach half-maximal inhibition in data set [1] (IC50). In [2], this compound registered a Kd of 0.01 µM. Besides, the Ka in data set [10] turned out to be 676000 M⁻¹ s⁻¹.

In [1], `CN1CCCN(Cc2ccc(-c3ccc(N4CCN(C)CC4)cc3)cc2)CC1` yielded a half-inhibitory concentration (IC50) of 1.3 µM. This compound displayed a Kd in [2] of 0.769 µM.

Regarding `CN1CCCN(Cc2ccc(-c3ccccc3)cc2)CC1`, the IC50 in data set [1] is 1.48 µM. The same compound registered a Kd in [2] of 3.7 µM.

In turn, `CN1CCCN(Cc2ccc3ccccc3c2)CC1` showed an IC50 in data set [1] of 2.6 µM. Moreover, the Kd in data set [2] was 4.3 µM.

On to `CN1CCCN(Cc2ccc(-c3ccc(CN4CCCN(C)CC4)cc3C#N)c(F)c2)CC1`, for which the IC50 in data set [1] is 0.085 µM; in data set [15], 0.75 µM. Moreover, the “%max” value in data set [6] was 139%; in [8], 99%; in data set [11], 189%; in [12], 51%. The GI50 turned out to be 7 µM in data set [6] and 2 µM in data set [11]. The Activity result in data set [14] and in [9] was “Non-toxic” throughout. Further, the concentration for 50% growth inhibition (GI50) at 72 h in data set [8] is 18 µM; in data set [12], greater than 40 µM. Further, the Kd in data set [2] stood at 0.099 µM. Also, the Ka in data set [10] amounted to 112000 M⁻¹ s⁻¹. Also, in data set [13], the result was Active.

Turning to `CN1CCCN(Cc2ccc(-c3ccc(CN4CCCN(C)CC4)cc3F)cc2)CC1`, inhibition in data set [1] was half-maximal at 0.165 µM (IC50). For the same compound, the Kd in data set [2] amounted to 0.211 µM. The Ka in data set [10] is 93000 M⁻¹ s⁻¹.

In data set [1], `CN1CCCN(Cc2ccc(-c3ccc(CN4CCCN(C)CC4)c(F)c3F)cc2)CC1` had a half-maximal inhibitory concentration (IC50) of 0.233 µM. The compound further showed an equilibrium dissociation constant (Kd) in data set [2] of 0.021 µM. This compound had a Ka in data set [10] of 718000 M⁻¹ s⁻¹.

Turning to `O=C(N1CCCCCC1)N1CCNCC1`, the IC50 in data set [1] was greater than 300 µM. The Kd in [5] amounted to 1400 µM; in data set [2] it was 340 µM.

Compound `CN1CCCN(c2ccc(CO)cc2)CC1` yielded a half-inhibitory concentration (IC50) in data set [1] greater than 2000 µM. Besides, the affinity in data set [2], expressed as Kd, was 194 µM.

Turning to `CN1CCNCC(Cc2ccc3ncccc3c2)C1` (configuration not stated), the IC50 in data set [1] worked out at 17.2 µM. In [2], binding was characterised by a dissociation constant (Kd) of 7 µM.

For the compound `CN1CCCN(Cc2ccc(-c3cc(F)c(CN4CCCN(C)CC4)c(F)c3)cc2)CC1`, half-maximal inhibition in [1] (IC50) required 0.255 µM. The Kd in data set [2] is 0.259 µM. The same compound registered a Ka in data set [10] of 125000 M⁻¹ s⁻¹.

In turn, `COC(=O)c1ccc(-c2ccc(CN3CCCN(C)CC3)cc2)cc1` gave a concentration for half-maximal inhibition (IC50) in data set [1] of 4.95 µM. Also, binding in data set [2] was characterised by a dissociation constant (Kd) of 2.4 µM.

For the compound `Nc1cc(C(F)(F)F)ncn1`, in [1], the IC50 was greater than 300 µM. In addition, the Kd was found to be 670 µM in data set [5] and 630 µM in data set [2].

Turning to `CN(c1ccc(Cl)cc1)c1cc[n+](Cc2ccc(-c3ccc(C[n+]4ccc(N(C)c5ccc(Cl)cc5)c5ccccc54)cc3)cc2)c2ccccc12` [RSM-932A], the IC50 was 2.4 µM in data set [16] and 7.1 µM in data set [17].
